# Source: PubChem BioAssay
# A selection: hits, their analogues and other compounds. The true share with any hit is near 2.2%.
# PABP1 MLLE inh – inhibitors of microRNA-mediated deadenylation, human PABP1 MLLE binding; P11940; GST-MLLE / FITC-PAM2 fluorescence polarization; inhibition, % at 20 µM; actives 0.36% (n = 360,000); AID 588489; in the data active = inhibition above about 35%, passing the limit was not always enough;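 note: plate controls were DMSO wells with GST-MLLE for no effect and wells lacking GST-MLLE protein for full effect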
# eIF4H inh – inhibitors of RNA binding by human eIF4H; Q15056; eIF4H fluorescence polarization binding assay; inhibition, % at 35 µM; actives 0.94% (n = 290,000);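 note: calls also rest on retests at 20 µM and on dose response follow-up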
# VIM-2 inh – inhibitors of Pseudomonas aeruginosa VIM-2 metallo-beta-lactamase; actives 0.89% (n = 290,000); purified VIM-2, nitrocefin hydrolysis, epi-absorbance fluorescence; AID 1527; inhibition, % at 5.6 µM;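 active = inhibition above the mean of all tested compounds plus 3 SD, cutoff set per screening run, cut at about 7.5% in these data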;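 note: red hydrolysis product quenches plate fluorescence so inhibitors raise well fluorescence; 0% = enzyme with DMSO and 100% = DMSO without enzyme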
# IMP-1 inhibitor – blocks Pseudomonas aeruginosa IMP-1 metallo-beta-lactamase. purified IMP-1, nitrocefin hydrolysis, epi-absorbance fluorescence. inhibition, % at 5.6 µM. actives 0.45% (n = 290,000);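 active = inhibition above the mean plus 3 SD of all compounds in the same screening run, cut at about 4.5% in these data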;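 note: 0% = IMP-1 with DMSO and 100% = DMSO wells lacking enzyme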
#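 Material – recombinant IMP-1 enzyme, purified · Amount – IMP-1 0.2 nM before substrate addition · Medium – HEPES buffer pH 7.1 with ZnSO4 and Brij 35 · Timing – 25 °C, 15 min preincubation, 25 min reaction · Measured by – plate fluorescence quenching by hydrolysis product, ex 480/em 530 nm · Read-out – percent enzyme inhibition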
# PABP polyA inh – PABP-poly(A) binding inhibition; PABP-poly(A) RNA binding, fluorescence polarization; calls only at 35 µM; P11940; actives 1% (n = 290,000); AID 2014;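 note: calls also rest on retests at 20 µM and on dose response follow-up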
# * marks the source's active call; other numbers are inactive results; i = inactive; ? = inconclusive; . = no result given; + = active, no number. Unless noted, the rule behind the calls is not given here.
SMILES,PABP1 MLLE inh,eIF4H inh,VIM-2 inh,IMP-1 inhibitor,PABP polyA inh
COc1ccccc1NC(=O)c1ccc(NC(=O)c2cc3c(s2)CCC3)cc1,-3.4,-6.6,-1.1,-2.0,i
CC(C)(C)n1nc2c(c1NC(=O)COc1ccc(Cl)cc1)CS(=O)(=O)C2,7.1,+,-2.1,-1.6,+
Cc1nc(CN(C)C(=O)CC2C(=O)NCCN2Cc2ccc(-c3ccccc3)cc2)cs1 (stereo unspecified),18.3,2.3,-1.8,-0.5,i
Cc1ncc(CO)c2c1Oc1nc(-c3ccccc3)nc(SCC(=O)N3CCOCC3)c1C2,4.7,-3.6,2.9,31.9*,i
Cc1ccc(OCCC(=O)O)cc1,1.2,?,-2.5,-2.5,+
COc1ccc(CCC(=O)Nc2nc(C)c(C(=O)N(C)C)s2)cc1,-11.1,0.0,-3.6,11.4*,i
O=C(N/C(=C/c1ccco1)C(=O)N1CCCCCC1)c1ccccc1,3.8,3.3,-4.8,-4.6,i
Brc1ccc(C2Nc3cccc4cccc(c34)N2)o1,36.1,98.8*,-1.2,1.4,+
COC(=O)c1ccc2[nH]c([C@H](C)O)c([C@H](C)O)c2c1,-9.4,-13.3,4.9,4.7*,i
Clc1ccc(C2Nc3cccc4cccc(c34)N2)cc1Cl,5.8,55.2*,3.1,6.1*,+
CNS(=O)(=O)c1ccc2c3c(cccc13)C(=O)N2C,11.8,-7.4,-0.2,-2.1,i
Fc1cccc(/C=N/Nc2nncc3ccccc23)c1,1.9,1.4,-3.8,-2.1,i
CCOC1=C2CN(S(=O)(=O)c3ccc(C)cc3)[C@@H](c3ccccc3)C[C@H]2[C@H]2C(=O)N(c3ccccc3)C(=O)[C@H]2C1,48.8*,.,.,.,.
O=C(O)c1ccccc1C(=O)c1ccc(Cl)cc1,-5.9,-6.0,7.7,-3.2,i
Cc1ccc(S(=O)(=O)N2CCOCC2)cc1C(=O)Nc1ccc(S(=O)(=O)Nc2nccs2)cc1,-19.2,12.9,-3.1,-1.1,i
Cn1cc(/C=C2/SC(=O)N(CC(=O)Nc3ccc4c(c3)OCO4)C2=O)c2ccccc21,0.2,-2.3,-0.9,-1.2,i
C=CC[C@@H](CC(=O)NCCO)C(=O)N[C@H](C)COC(=O)[C@@H](CC=C)Cc1ccc(F)cc1,11.9,.,.,.,.
Cc1ccc(C(=O)N[C@@H](C)CN2C3=NC[C@H](C)N3C[C@H]2Cc2ccc(O)cc2)cc1Br,.,-3.7,.,.,i
CN(C)CCCNc1nc(-c2ccccc2)nc2ccccc12,-5.6,33.4,2.7,-6.5,i
CC1(C)C(=O)Nc2ccccc2N1C(=O)COc1ccc(S(=O)(=O)N2CCOCC2)cc1Cl,-19.6,64.3,-1.8,-3.5,+
O=C(C[n+]1ccccc1)c1ccc(NC(=O)c2ccccc2)cc1,-121.4,-4.9,-1.1,-1.5,+
C=CCSc1nnc2c(n1)OC(c1c(C)[nH]n(-c3ccccc3)c1=O)Nc1ccccc1-2 (stereo unspecified),6.8,?,-2.6,-4.2,+
CC(=O)Nc1ccc2nc3ccccc3nc2c1,41.6*,34.7,3.9,-0.7,i
CC(C)(C)OC(=O)N1CCC(CNC(=O)Nc2ccccc2)CC1,-7.4,7.4,-2.7,-2.7,i
COc1ccc(NC(=O)c2cncn2-c2ccccc2)cc1,15.2,-1.9,-0.3,-3.0,i
SMILES,PABP1 MLLE inh,eIF4H inh,VIM-2 inh,IMP-1 inhibitor,PABP polyA inh
Cc1c2ccccc2nc2c(F)c(NC(C)C)c(F)c(F)c12,144.7,82.3*,2.3,0.8,+
CC1=NOC(=O)/C1=C\c1ccc(-c2ccc(Cl)cc2Cl)o1,-1.3,54.9*,-1.3,-1.8,i
COc1ccc(C(=O)N/C(=C/c2ccco2)C(=O)N2CCCCCC2)cc1,-37.3,53.4,-3.1,-1.9,+
CSc1ccc(S(=O)(=O)N2c3ccccc3CC2C)cc1 (stereo unspecified),-13.3,3.5,-1.0,-2.5,i
O=C(COc1ccc(Cl)cc1)NCc1nnc2c3ccccc3c(-c3ccccc3)nn12,-10.4,10.2,0.1,-1.3,i
COc1ccc(Cl)cc1NC(=O)Cc1c(F)cccc1Cl,-11.5,4.8,-1.1,-1.9,i
O=C(c1ccc([N+](=O)[O-])cc1)N1CCN(C(=O)C2CCCCC2)CC1,14.5,-9.7,1.0,0.0,i
CCN1CCCC1CNC(=O)c1cc2c(C)nc3ccccc3c2o1 (stereo unspecified),5.2,3.2,8.2*,0.9,i
O=C(NCc1ccc(F)cc1)C1CCCN1C(=O)Nc1cccc(F)c1 (stereo unspecified),-1.8,2.0,-2.9,-3.6,i
Cc1cc(O)c(C=Nc2ccc(N3CCOCC3)cc2)c(C)c1Cl,-47.7,58.0,1.7,-14.2,+
COc1cc(/C=C/c2cccc[n+]2C)ccc1OCC(=O)Nc1cccc(Cl)c1,-120.6,-7.3,-0.2,-1.6,i
